ChEMBL document CHEMBL1122439 (J Med Chem, 1983)
Activity calls are given as the source filed them. No cut-off for these calls is given here.

Experiments:
[1] = system: Canis familiaris; experiment: % Inhibition of acid output in dogs at a dose of 5.0 mg/kg administered intravenously; assay type: functional; details: Canis lupus familiaris, route intravenous
Outline: (§1)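 Dogs with chronic gastric fistula; gastric acid secretion evoked by maximal stimulating histamine dose (64 μg/kg, sc). Test agent given intravenously, or intragastrically via fistula for peroral dosing; percent inhibition of acid output recorded at the stated single dose.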

[2] = target: Histamine H2 receptor (Cavia porcellus) (UniProt P47747); experiment: Evaluated in vitro for Histamine H2 receptor inhibition using the dimaprit stimulated chronotropic response of the guinea pig atrium; inact means inactive at 8 x 10 -8 M; assay type: tissue-based; details: Cardiac atrium, in the assay text read “8 x 10 -5 M” for “8 x 10 -8 M”
Chain of Histamine H2 receptor (Cavia porcellus) (P47747 whole entry): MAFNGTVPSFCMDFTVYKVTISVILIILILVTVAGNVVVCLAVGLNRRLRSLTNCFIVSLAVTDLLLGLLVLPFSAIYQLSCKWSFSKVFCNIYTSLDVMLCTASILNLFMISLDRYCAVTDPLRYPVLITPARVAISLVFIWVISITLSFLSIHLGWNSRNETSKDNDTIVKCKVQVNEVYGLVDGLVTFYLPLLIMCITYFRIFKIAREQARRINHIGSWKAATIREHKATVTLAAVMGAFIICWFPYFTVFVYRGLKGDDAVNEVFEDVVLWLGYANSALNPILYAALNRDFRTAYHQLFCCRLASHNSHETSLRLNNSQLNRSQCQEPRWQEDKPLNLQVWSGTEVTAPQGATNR
Outline: (§2)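 Isolated guinea pig atria; chronotropic response to rising concentrations of H2 agonist dimaprit (10⁻⁷–10⁻⁴ M) in presence of test agent; three to four atria per test concentration; -log K_I = log(ED50 dose ratio − 1) − log(drug dose).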

[3] = pKa of heterocyclic component measured as proton gained; assay type: physicochemical
Outline: (§3)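 Potentiometric titration in water with glass electrodes; heterocycle pKa taken as proton gained, urea-component pKa as proton lost; method upper limit pKa 11.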

[4] = pKa of urea component measured as proton lost reference pKa for the 3,4 diaminothiadiazole 1-oxide is ~11 in water; assay type: physicochemical; details: buffer; outline: as §3
[5] = system: Canis familiaris; experiment: Effective dose administarted intravenously required for 50 % inhibition of acid output in dogs; value may range from 0.01-0.08; assay type: functional; details: Canis lupus familiaris, iv
[6] = system: Canis familiaris; experiment: % Inhibition of acid output in dogs at a dose of 0.03 mg/kg administered intravenously; assay type: functional; details: Canis lupus familiaris, route intravenous; outline: as §1
[7] = system: Canis familiaris; experiment: % Inhibition of acid output in dogs at a dose of 10 mg/kg administered perorally; assay type: functional; details: Canis lupus familiaris, route oral; outline: as §1
[8] = target: Histamine H2 receptor (Cavia porcellus, UniProt P47747); experiment: Evaluated in vitro for Histamine H2 receptor inhibition using the dimaprit stimulated chronotropic response of the guinea pig atrium; assay type: tissue-based, Cardiac atrium; outline: as §2
Chain of Histamine H2 receptor (P47747 whole entry): as above

[9] = system: Canis familiaris; experiment: % Inhibition of acid output in dogs at a dose of 3.0 mg/kg administered intravenously; assay type: functional; details: Canis lupus familiaris, route intravenous; outline: as §1
[10] = system: Canis familiaris; experiment: Effective dose administarted intravenously required for 50 % inhibition of acid output in dogs; value may range from 0.01-0.02; assay type: functional; details: Canis lupus familiaris, iv
[11] = system: Canis familiaris; experiment: % Inhibition of acid output in dogs at a dose of 20 mg/kg administered perorally; assay type: functional; details: Canis lupus familiaris, route oral; outline: as §1
[12] = system: Canis familiaris; experiment: Effective dose administarted intravenously required for 50 % inhibition of acid output in dogs; value may range from 0.15-0.18; assay type: functional; details: Canis lupus familiaris, iv
[13] = system: Canis familiaris; experiment: Effective dose administarted perorally required for 50 % inhibition of acid output in dogs; assay type: functional; details: Canis lupus familiaris, po
[14] = system: Canis familiaris; experiment: Effective dose administarted intravenously required for 50 % inhibition of acid output in dogs; Value may range from 0.01-0.03; assay type: functional; details: Canis lupus familiaris, iv
[15] = system: Canis familiaris; experiment: Effective dose administarted perorally required for 50 % inhibition of acid output in dogs; value may range from 0.7-10.9; assay type: functional; details: Canis lupus familiaris, po

C/N=C(\NC#N)Nc1ccccc1-c1[nH]cnc1C
inhibition in vivo at 5 mg/kg [1]: 4% | -Log Ki [2]: inactive

N=C(N)Nc1nc(-c2cccc(Nc3n[s+]([O-])nc3N)c2)cs1 (configuration not stated)
pKa [3]: 6.2 | pKa [4]: 8.9 | ED50 [5]: 0.02 mg/kg | inhibition in vivo at 0.03 mg/kg [6]: 58% | inhibition in vivo at 10 mg/kg [7]: 31% | Ki [8]: 316 nM

CN/C(=C\[N+](=O)[O-])Nc1ccc(-c2csc(N=C(N)N)n2)cc1
pKa [3]: 6.2 | pKa [4]: 9.7 | inhibition in vivo at 3 mg/kg [9]: 55% | Ki [8]: 31600 nM

CNC(=NC#N)Nc1cccc(-c2nc[nH]c2C)c1
inhibition in vivo at 5 mg/kg [1]: 48% | Ki [8]: 39800 nM

CNc1n[s+]([O-])nc1Nc1cccc(-c2csc(N=C(N)N)n2)c1 (configuration not stated)
inhibition in vivo at 0.03 mg/kg [6]: 85% | inhibition in vivo at 10 mg/kg [7]: 21% | Ki [8]: 398 nM | ED50 [10]: 0.017 mg/kg

CN/C(=C/[N+](=O)[O-])Nc1cccc(-c2csc(N=C(N)N)n2)c1
pKa [3]: 6 | pKa [4]: 9.2 | inhibition in vivo at 0.03 mg/kg [6]: 59% | inhibition in vivo at 10 mg/kg [7]: 70% | Ki [8]: 200 nM

CN/C(=C\[N+](=O)[O-])Nc1cccc(-c2[nH]cnc2C)c1
inhibition in vivo at 5 mg/kg [1]: 28% | inhibition in vivo at 20 mg/kg [11]: 54% | Ki [8]: 15800 nM

Cc1[nH]cnc1-c1cccc(Nc2n[s+]([O-])nc2N)c1 (configuration not stated)
inhibition in vivo at 5 mg/kg [1]: 5% | inhibition in vivo at 20 mg/kg [11]: 1% | Ki [8]: 794 nM

CNC(=NCCSCc1csc(N=C(N)N)n1)NC#N [TIOTIDINE]
pKa [3]: 7.1 | ED50 [12]: 0.16 mg/kg | ED50 [13]: 0.12 mg/kg

C/N=C(\NC#N)Nc1ccc(-c2[nH]cnc2C)cc1
inhibition in vivo at 5 mg/kg [1]: 0% | -Log Ki [2]: inactive

CN/C(=N\CCSCc1nc[nH]c1C)NC#N [CIMETIDINE]
pKa [3]: 6.4 | ED50 [13]: 2.86 mg/kg

C/N=C(\NC#N)Nc1cccc(-c2csc(N=C(N)N)n2)c1
pKa [3]: 6.2 | ED50 [14]: 0.02 mg/kg | ED50 [15]: 2.81 mg/kg | inhibition in vivo at 0.03 mg/kg [6]: 79% | inhibition in vivo at 10 mg/kg [7]: 73% | Ki [8]: 316 nM
